From ChEMBL document CHEMBL5223075, “Discovery of thienothiazolocarboxamide analogues as novel anti-tubercular agent” (Bioorg Med Chem, 2020)
Values after ≈ are worked out from the molar mass of the structure shown. Active and inactive are the calls of the source. The rule behind the calls is not given here.

Assays:
[1] = test system: Mycobacterium tuberculosis; assay: Antitubercular activity against Mycobacterium tuberculosis H37Rv ATCC 27294 expressing the green fluorescence protein infected in mouse RAW264.7 cells assessed as inhibition of bacterial growth pre-infected with cell followed by compound addition and measured after 5 days by Hoechst 33342 staining based analysis; format: functional, organism-based; details: H37Rv ATCC 27294, RAW264.7, 120 h
Method in brief: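 RAW 264.7 cells, passages 2-9, were infected with washed H37Rv-GFP at MOI 20 for 2 h at 37°C with shaking. Cells were washed and plated at 20,000/well over 2-fold compound dilutions for 5 days. Nuclei were stained with 5 µM Hoechst (final) and 3 fields/well imaged. Four parameters (cell count, bacterial area, area per infected cell, infected-cell ratio) were each fitted by 4-parameter sigmoid, and the IC50s averaged.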

[2] = test system: Mycobacterium tuberculosis; assay: Antitubercular activity against Mycobacterium tuberculosis H37Rv ATCC 27294 expressing the green fluorescence protein assessed as inhibition of bacterial growth by measuring GFP fluorescence incubated for 5 days by fluorescence based plate reader analysis; format: functional, organism-based; details: H37Rv ATCC 27294, 120 h
Method in brief: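 H37Rv-GFP was grown 14 days in 7H9/OADC/Tween/glycerol/hygromycin, washed, and seeded at ~3×10^6 CFU/mL. Compounds were given as 10-point 2-fold series starting at 20 or 1 µM, in 1% DMSO final. Plates ran 5 days at 37°C, 5% CO2, with rifampicin 1 µg/mL as positive control. GFP fluorescence was read and IC50 taken from a 4-parameter sigmoid fit.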

[3] = Metabolic stability in mouse liver microsome assessed as phase I mediated metabolite formation by measuring half-life; format: ADME; details: microsomes
[4] = Solubility of the compound at pH 7.4; format: physicochemical; details: buffer
[5] = Solubility of the compound at pH 2.1; format: physicochemical; details: buffer
[6] = Metabolic stability in human liver microsome assessed as phase I mediated metabolite formation by measuring half-life; format: ADME; details: microsomes
[7] = Ratio of drug concentration in lung to plasma in BALB/c mouse at 10 mg/kg, po by LC-MS analysis; format: ADME, organism-based
Method in brief: (§1)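 Female BALB/c mice, 6-8 weeks old. Dosed i.v. at 2 or 3 mg/kg, or orally at 10 mg/kg. Vehicles varied by compound: DMSO/Captisol, DMSO/PEG400/SBE-b-CD, or DMSO/Cremophor EL/Captisol. Blood was held at 4°C within 1 h, then centrifuged at 3200 × g for 10 min at 4°C. Plasma was kept at 4°C, and compound levels were measured by LC-MS.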

[8] = Protein binding in mouse plasma; format: ADME, cell-free; details: read-out: PPB (converted)
[9] = Genotoxicity in Salmonella typhimurium TA100 by Ames mutagenicity test; format: toxicity; details: salmonella enterica subsp. enterica serovar typhimurium
[10] = Protein binding in human plasma; format: ADME, cell-free; details: read-out: PPB (converted)
HepG2 = assay: Cytotoxicity against human HepG2 cells assessed as inhibition of cell growth; format: functional, cell-based
[11] = AUClast in BALB/c mouse at 10 mg/kg, po by LC-MS analysis; format: ADME, organism-based; set-up: dose 10 mg/kg, route po; details: in vivo; method in brief: as §1
[12] = test system: Mycobacterium tuberculosis; assay: Antibacterial activity against Mycobacterium tuberculosis H37Rv ATCC 27294 infected in BALB/c mouse assessed as reduction in bacterial load in lungs at 25 to 100 mg/kg, po administered five times a week for 28 days; format: functional, organism-based; details: dose 25-100 mg/kg, time 28.0 day
Method in brief: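 Female BALB/c mice, 6-8 weeks old, were infected intranasally with ~300-600 CFU H37Rv, 5 mice per group. Oral gavage began at day 21, 5 days/week for 4 weeks. Lungs were taken a day after the last dose, homogenized in PBS, serially diluted and plated in duplicate on 7H11-OADC agar for 2-5 weeks at 37°C. Detection limit ~2.3 logs. Bonferroni test against vehicle-treated mice.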

[13] = Metabolic stability in human liver microsome assessed as phase II mediated metabolite formation by measuring half-life; format: ADME; details: microsomes
[14] = Half-life in BALB/c mouse at 10 mg/kg, po by LC-MS analysis; format: ADME, organism-based; details: in vivo; method in brief: as §1
Jurkat = assay: Cytotoxicity against human Jurkat cells assessed as inhibition of cell growth; format: functional, cell-based
[15] = Drug concentration in BALB/c mouse plasma at 10 mg/kg, po by LC-MS analysis; format: ADME, organism-based; details: in vivo; method in brief: as §1
[16] = Genotoxicity in Salmonella typhimurium TA98 by Ames mutagenicity test; format: toxicity; details: salmonella enterica subsp. enterica serovar typhimurium
[17] = Cytotoxicity against HEK293 cells assessed as inhibition of cell growth; format: toxicity, cell-based; details: human
A549 = assay: Cytotoxicity against human A549 cells assessed as inhibition of cell growth; format: functional, cell-based
[18] = Stability in mouse plasma measured after 2 hrs; format: ADME, cell-free; details: read-out: Stability
[19] = Volume of distribution at steady state in BALB/c mouse at 2 mg/kg, iv by LC-MS analysis; format: ADME, organism-based; details: in vivo, read-out: Vdss; method in brief: as §1
[20] = Cmax in BALB/c mouse at 10 mg/kg, po by LC-MS analysis; format: ADME, organism-based; set-up: dose 10 mg/kg, route po; details: in vivo; method in brief: as §1
[21] = Oral bioavailability in BALB/c mouse at 10 mg/kg by LC-MS analysis; format: ADME, organism-based; details: in vivo; method in brief: as §1
[22] = Genotoxicity in Salmonella typhimurium TA98 in the presence of S9 fraction by Ames mutagenicity test; format: toxicity, subcellular; details: salmonella enterica subsp. enterica serovar typhimurium
[23] = Genotoxicity in Salmonella typhimurium TA100 in the presence of S9 fraction by Ames mutagenicity test; format: toxicity, subcellular; details: salmonella enterica subsp. enterica serovar typhimurium
[24] = Metabolic stability in mouse liver microsome assessed as phase II mediated metabolite formation by measuring half-life; format: ADME; details: microsomes
[25] = Tmax in BALB/c mouse at 10 mg/kg, po by LC-MS analysis; format: ADME, organism-based; details: in vivo; method in brief: as §1
[26] = Stability in human plasma measured after 2 hrs; format: ADME, cell-free; details: read-out: Stability
[27] = Clearance in BALB/c mouse at 2 mg/kg, iv by LC-MS analysis; format: ADME, organism-based; details: in vivo; method in brief: as §1
[28] = Drug concentration in BALB/c mouse lung at 10 mg/kg, po by LC-MS analysis; format: ADME, organism-based; details: in vivo; method in brief: as §1
[29] = Half-life in BALB/c mouse at 2 mg/kg, iv by LC-MS analysis; format: ADME, organism-based; details: in vivo; method in brief: as §1

NNC(=O)c1ccncc1 [ISONIAZID]
IC50 [1]: 350 nM
IC50 [2]: 400 nM

Cc1nc2cc(NC(=O)c3cc4sc(N5CCC(CO)CC5)nc4s3)ccc2o1
IC50 [1]: 230 nM
IC50 [2]: 500 nM

COc1ccc(C(=O)Nc2cc3sc(N4CCCCC4)nc3s2)cc1
IC50 [1]: > 20000 nM
IC50 [2]: > 20000 nM

O=C(Nc1ccc(-c2ccc(F)nc2)cc1)c1cc2sc(NCCN3CCOCC3)nc2s1
t1/2 [3]: 45.6 min
IC50 [1]: 100 nM
solubility [4]: 1.1 µg/mL (≈ 2.27 µM)
solubility [5]: 1.5 µg/mL (≈ 3.1 µM)
t1/2 [6]: 25.1 min
IC50 [2]: 610 nM

Cc1nc2cc(NC(=O)c3cc4sc(N5CCC(C(=O)N(C)C)CC5)nc4s3)ccc2o1
t1/2 [3]: > 60 min
Kp [7]: 0.7
IC50 [1]: 510 nM
solubility [4]: 1.2 µg/mL (≈ 2.56 µM)
fraction unbound [8]: 0.036
Activity [9]: Non-Toxic
fraction unbound [10]: 0.049
IC50 (HepG2): > 50000 nM
solubility [5]: 4 µg/mL (≈ 8.52 µM)
AUC(0-t) [11]: 10000 ng·h/mL
Activity [12]: inactive
t1/2 [13]: 99.7 min
t1/2 [6]: > 60 min
half-life [14]: 59.4 min
IC50 (Jurkat): > 50000 nM
Cp [15]: 4400 ng/mL
Activity [16]: Non-Toxic
IC50 [17]: > 50000 nM
IC50 [2]: 500 nM
IC50 (A549): > 50000 nM
remaining at 2 h [18]: 95.7%
Vd [19]: 0.701 L/kg
Cmax [20]: 7010 ng/mL
bioavailability [21]: 71.2%
Activity [22]: Non-Toxic
Activity [23]: Non-Toxic
t1/2 [24]: 124 min
Tmax [25]: 60 min
remaining at 2 h [26]: 86.1%
clearance [27]: 11.8 mL/min/kg
Ct [28]: 2986 ng/mL
half-life [29]: 55.2 min

COc1ccc(NC(=O)c2cc3sc(N4CCOCC4)nc3s2)cc1
t1/2 [3]: > 60 min
IC50 [1]: 210 nM
t1/2 [6]: 57.6 min
IC50 [2]: 1100 nM

Cc1nc2cc(NC(=O)c3cc4sc(N(C)CCO)nc4s3)ccc2o1
t1/2 [3]: 37.7 min
IC50 [1]: 1300 nM
solubility [4]: 4.5 µg/mL (≈ 11.6 µM)
solubility [5]: 20.6 µg/mL (≈ 53 µM)
t1/2 [6]: > 60 min
IC50 [2]: 880 nM

Cc1nc2cc(NC(=O)c3cc4sc(N5CC(C)OC(C)C5)nc4s3)ccc2o1 (configuration not stated)
IC50 [1]: 250 nM
IC50 [2]: 1100 nM

COc1ccc(-c2ccc(NC(=O)c3cc4sc(NCCN5CCOCC5)nc4s3)cc2)nc1
t1/2 [3]: < 30 min
IC50 [1]: 190 nM
solubility [4]: 0.2 µg/mL (≈ 0.404 µM)
solubility [5]: > 50 µg/mL
t1/2 [6]: < 30 min
IC50 [2]: 1350 nM

COc1ccc(NCc2cc3sc(N4CCCCC4)nc3s2)cc1
IC50 [1]: > 20000 nM
IC50 [2]: > 20000 nM

COc1ccc(N(C)C(=O)c2cc3sc(N4CCCCC4)nc3s2)cc1
IC50 [1]: > 20000 nM
IC50 [2]: > 20000 nM

O=C(Nc1ccc(O)cc1)c1cc2sc(N3CCCCC3)nc2s1
IC50 [1]: 2750 nM
IC50 [2]: 4800 nM

Cc1nc2cc(NC(=O)c3cc4sc(NCCN5CCOCC5)nc4s3)ccc2o1
t1/2 [3]: > 60 min
IC50 [1]: 470 nM
solubility [4]: 2.1 µg/mL (≈ 4.73 µM)
solubility [5]: 37.1 µg/mL (≈ 83.6 µM)
t1/2 [6]: > 60 min
IC50 [2]: 1350 nM

Cc1ccc(-c2ccc(NC(=O)c3cc4sc(NCCN5CCOCC5)nc4s3)cc2)nc1
t1/2 [3]: 27.1 min
IC50 [1]: 310 nM
solubility [4]: 1.3 µg/mL (≈ 2.71 µM)
solubility [5]: 52.3 µg/mL (≈ 109 µM)
t1/2 [6]: 20.9 min
IC50 [2]: 1350 nM

COc1ccc(NC(=O)c2cc3sc(N(C)C)nc3s2)cc1
IC50 [1]: 270 nM
IC50 [2]: 1600 nM
